Measured values reported in paper PMC11022936 (Drug Metabolism and Disposition, 2023).
“And” between values parts separate entries of the source, which are not always exact repeats. Equal entries are not always repeated. Where two headings read alike, the source gives them in different places.

Tests used:
[1] = format: in vivo, rat; details: for Total % of dose (total radioactivity in sample), feces / Total % of dose (total radioactivity in sample), urine / percentage of dose in feces / percentage of dose in urine: 0-48 h pool; for percentage of dose in feces / percentage of dose in urine: single oral 40 mg/kg; for concentration at 1 h / concentration at 3 h / concentration at 8 h: Han Wistar, rat, plasma, po; for administered dose recovered in feces (mean) / urinary excretion of administered dose (mean): intact male and female rats
[2] = rats; ref Inghardt et al., 2022; cited from earlier work
[3] = Fraction unbound in plasma, equilibrium dialysis; format: in vitro ADME; details: human plasma, 1 µmol/L, 37°C, 16 h, mean ± S.D., n = 3
How it was run: (§1)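 Equilibrium dialysis used frozen pooled plasma (n>3 donors, K2-EDTA): human (mixed sex), rat (male Han Wistar), dog (male beagle). Plasma spiked with test compound at 0.1, 1.0 or 10 was dialysed against phosphate buffer pH 7.4 for 16 h at 37°C, in triplicate. Calibration standards were made in spiked plasma. fu = buffer concentration / plasma concentration. Recovery = total compound found after dialysis / total added.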

[4] = Human MAD study, plasma AUC0-24h pools, metabolite concentrations; format: in vivo; details: human AUC0-24h plasma pool
How it was run: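 Plasma came from healthy male volunteers given unlabelled test compound once daily in a phase I multiple-ascending-dose study. Groups: 5 mg (day 10, n = 8), 10 mg (day 14, n = 8), 15 mg (day 10, n = 7). Samples were pooled time-proportionally across participants into one AUC0-24h pool per dose, protein-precipitated and run by LC-HRMS. DRE = summed concentrations of parent plus quantified metabolites.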

[5] = Rat 3-month repeated-dose GLP toxicity study; details: both, SD, in vivo, po, 125 mg/kg/day
MPO = details: read-out: potency toward MPO (IC50); in vitro; ref Inghardt et al., 2022; cited from earlier work
[6] = Dog 3-month repeated-dose GLP toxicity study; details: both, in vivo, po, 100 mg/kg/day
[7] = Fraction unbound in plasma, equilibrium dialysis; format: in vitro ADME; details: rat plasma, 10 µmol/L, 37°C, 16 h, mean ± S.D., n = 3
How it was run: as §1

[8] = Mouse 28-day repeat dose, plasma metabolite profiling; format: in vivo; details: mouse plasma AUC0-24h pool
[9] = dogs; ref Inghardt et al., 2022; cited from earlier work
[10] = ref Inghardt et al., 2022; cited from earlier work
[11] = Fraction unbound in plasma, equilibrium dialysis; format: in vitro ADME; details: dog plasma, 10 µmol/L, 37°C, 16 h, mean ± S.D., n = 3
How it was run: as §1

[12] = human; ref Tong et al., 2010; cited from earlier work
[13] = BDC male rats, oral, 0-24 h pool
[14] = female intact rats, oral 40 mg/kg
[15] = female intact rats, oral 40 mg/kg, 40 mg/kg
[16] = male intact rats, oral 40 mg/kg, 40 mg/kg
[17] = male intact rats, oral 40 mg/kg, listed as [^14C]AZD4831, 40 mg/kg

Question: Which “dose fraction excreted in bile within 0-24 hours” value ([1]; BDC female rats, oral 40 mg/kg) does the source give for C[C@@H](N)c1cc(Cl)ccc1Cn1c(=S)[nH]c(=O)c2[nH]ccc21 [AZD4831, (R)-1-(2-(1-aminoethyl)-4-chlorobenzyl)-2-thioxo-2,3-dihydro-1H-pyrrolo[3,2-d]pyrimidin-4(5H)-one] here?
Answer: 10%

Question: And the “percent of administered dose in bile” value ([1]; BDC female rats, oral, 0-24 h pool)?
Answer: 0.2%

Question: And the “dose fraction excreted in bile within 0-24 hours” value ([1]; BDC male rats, oral 40 mg/kg)?
Answer: 21%

Question: What about the “percent of administered dose in bile” value [1, 13] of the same molecule?
Answer: < 0.1%

Question: And the “percent of dose in feces” value [1, 13]?
Answer: 20%

Question: What about the “percent of dose in urine” value [1, 13] of the same molecule?
Answer: 26%

Question: What about the “Sum % of dose (integrated radioactive peaks), feces” value [1, 14] of the same molecule?
Answer: 35.5 % of dose

Question: What about the “Sum % of dose (integrated radioactive peaks), urine” value [1, 14] of the same molecule?
Answer: 31.3 % of dose

Question: And the “Total % of dose (total radioactivity in sample), feces” value (“Total % of dose … feces” for short) [1, 15]?
Answer: 43 % of dose

Question: What about the “Total % of dose (total radioactivity in sample), urine” value (from here on “Total % of dose … urine”) [1, 15] of the same molecule?
Answer: 34 % of dose

Question: What about the “Total % of dose … urine” value ([1]; female intact rats, oral 40 mg/kg, listed as [^14C]AZD4831, 40 mg/kg) of the same molecule?
Answer: 34.4 % of dose

Question: What about the “percentage of dose in feces” value ([1]; female intact rats, 40 mg/kg) of the same molecule?
Answer: 31 % of dose and 30.7 % of dose

Question: And the “percentage of dose in urine” value ([1]; female intact rats, 40 mg/kg)?
Answer: 30 % of dose and 30.3 % of dose

Question: And the “Sum µmol equiv/L (integrated radioactive peaks) in plasma” value (from here on “Sum µmol equiv/L”) ([1]; female rats, 1 h)?
Answer: 10.4 µmol equiv/L

Question: And the “Total µmol equiv/L (total radioactivity) in plasma” value (“Total µmol equiv/L” for short) ([1]; female rats, 1 h, oral)?
Answer: 12.5 µmol equiv/L

Question: And the “% of total radioactivity in plasma” value ([1]; female rats, 1 h, oral 40 mg/kg)?
Answer: 72.8 % of total

Question: And the “Sum µmol equiv/L” value ([1]; female rats, 3 h)?
Answer: 13.8 µmol equiv/L

Question: What about the “Total µmol equiv/L” value ([1]; female rats, 3 h, oral) of the same molecule?
Answer: 15.9 µmol equiv/L

Question: What about the “% of total radioactivity in plasma” value ([1]; female rats, 3 h, oral 40 mg/kg) of the same molecule?
Answer: 77.5 % of total

Question: And the “Sum µmol equiv/L” value ([1]; female rats, 8 h)?
Answer: 11.7 µmol equiv/L

Question: And the “Total µmol equiv/L” value ([1]; female rats, 8 h, oral)?
Answer: 13.4 µmol equiv/L

Question: And the “% of total radioactivity in plasma” value ([1]; female rats, 8 h, oral 40 mg/kg)?
Answer: 82.1 % of total

Question: And the concentration at 1 h ([1]; female, 40 mg/kg)?
Answer: 9.1 µM

Question: And the concentration at 3 h ([1]; female, 40 mg/kg)?
Answer: 12.3 µM

Question: And the concentration at 8 h ([1]; female, 40 mg/kg)?
Answer: 11 µM

Question: And the “administered dose recovered in feces (mean)” value ([1]; intravenous)?
Answer: 46.9%

Question: And the “urinary excretion of administered dose (mean)” value ([1]; intravenous)?
Answer: 37.7%

Question: And the “administered dose recovered in feces (mean)” value ([1]; oral)?
Answer: 51.9%

Question: And the “urinary excretion of administered dose (mean)” value ([1]; oral)?
Answer: 32.0%

Question: And the “Sum % of dose (integrated radioactive peaks), feces” value ([1]; male intact rats, oral 40 mg/kg)?
Answer: 45.9 % of dose

Question: And the “Total % of dose … feces” value [1, 16]?
Answer: 59 % of dose

Question: And the “Total % of dose … urine” value [1, 16]?
Answer: 28 % of dose

Question: What about the “Total % of dose … feces” value [1, 17] of the same molecule?
Answer: 58.7 % of dose

Question: What about the “Total % of dose … urine” value [1, 17] of the same molecule?
Answer: 28.2 % of dose

Question: What about the “percentage of dose in feces” value ([1]; male intact rats, 40 mg/kg) of the same molecule?
Answer: 40 % of dose and 39.6 % of dose

Question: And the “percentage of dose in urine” value ([1]; male intact rats, 40 mg/kg)?
Answer: 20 % of dose and 20.3 % of dose

Question: And the “Sum µmol equiv/L” value ([1]; male rats, 1 h)?
Answer: 20.3 µmol equiv/L

Question: And the “Total µmol equiv/L” value ([1]; male rats, 1 h, oral)?
Answer: 23.4 µmol equiv/L

Question: And the “% of total radioactivity in plasma” value ([1]; male rats, 1 h, oral 40 mg/kg)?
Answer: 78.2 % of total

Question: What about the “Sum µmol equiv/L” value ([1]; male rats, 3 h) of the same molecule?
Answer: 13.6 µmol equiv/L

Question: What about the “Total µmol equiv/L” value ([1]; male rats, 3 h, oral) of the same molecule?
Answer: 17.1 µmol equiv/L

Question: What about the “% of total radioactivity in plasma” value ([1]; male rats, 3 h, oral 40 mg/kg) of the same molecule?
Answer: 66.8 % of total

Question: What about the “Sum µmol equiv/L” value ([1]; male rats, 8 h) of the same molecule?
Answer: 13.7 µmol equiv/L

Question: What about the “Total µmol equiv/L” value ([1]; male rats, 8 h, oral) of the same molecule?
Answer: 16.9 µmol equiv/L

Question: What about the “% of total radioactivity in plasma” value ([1]; male rats, 8 h, oral 40 mg/kg) of the same molecule?
Answer: 70.9 % of total

Question: What about the concentration at 1 h ([1]; male, 40 mg/kg) of the same molecule?
Answer: 18.3 µM

Question: And the concentration at 3 h ([1]; male, 40 mg/kg)?
Answer: 11.4 µM

Question: What about the concentration at 8 h ([1]; male, 40 mg/kg) of the same molecule?
Answer: 12 µM

Question: And the “radioactivity recovered in bile (mean)” value ([1]; orally dosed BDC female rats)?
Answer: 10.4%

Question: What about the “radioactivity recovered in feces (mean)” value ([1]; orally dosed BDC female rats) of the same molecule?
Answer: 23.2%

Question: And the “radioactivity recovered in urine (mean)” value ([1]; orally dosed BDC female rats)?
Answer: 54.7%

Question: What about the “radioactivity recovered in bile (mean)” value ([1]; orally dosed BDC male rats) of the same molecule?
Answer: 21.4%

Question: What about the “radioactivity recovered in feces (mean)” value ([1]; orally dosed BDC male rats) of the same molecule?
Answer: 27.5%

Question: What about the “radioactivity recovered in urine (mean)” value ([1]; orally dosed BDC male rats) of the same molecule?
Answer: 37.3%

Question: And the “share of radioactivity (integrated radiochromatographic peaks) in plasma” value ([1]; rats, oral 40 mg/kg, all time points (1, 3, 8 h))?
Answer: > 67%

Question: And the bioavailability [2]?
Answer: good bioavailability

Question: And the clearance [2]?
Answer: moderate clearance

Question: And the “percentage free drug in plasma” value [3]?
Answer: 36.1 ± 1.0%

Question: And the plasma concentration ([4]; 5 mg once daily)?
Answer: 0.028 µM

Question: What about the plasma concentration ([4]; 10 mg once daily) of the same molecule?
Answer: 0.053 µM

Question: And the plasma concentration ([4]; 15 mg once daily)?
Answer: 0.086 µM

Question: And the NOAEL at 3 month [5]?
Answer: 125 mg/kg/day

Question: What about the IC50 (MPO) of the same molecule?
Answer: 1.5 nM

Question: What about the NOAEL at 3 month [6] of the same molecule?
Answer: 100 mg/kg/day

Question: And the “percentage free drug in plasma” value [7]?
Answer: 22.0 ± 0.49%

Question: What about the “Drug-Related Exposure (%)” value ([8]; day 28, Female (125 mg/kg)) of the same molecule?
Answer: 76%

Question: And the “Drug-Related Exposure (%)” value ([8]; day 28, Female (250 mg/kg))?
Answer: 74%

Question: And the “Drug-Related Exposure (%)” value ([8]; day 28, Female (500 mg/kg))?
Answer: 57%

Question: And the “Drug-Related Exposure (%)” value ([8]; day 28, Male (125 mg/kg))?
Answer: 78%

Question: And the bioavailability [9]?
Answer: good bioavailability

Question: What about the clearance [9] of the same molecule?
Answer: moderate clearance

Question: What about the permeability [10] of the same molecule?
Answer: high permeability

Question: What about the “percentage free drug in plasma” value [11] of the same molecule?
Answer: 31.9 ± 0.50%

Question: For c1cc2c3c(c1)[C@H]1CCC[C@H]1CN3CCNC2 [vabicaserin], which “exposure of the carbamoyl glucuronide metabolite relative to parent” value [12] is on record?
Answer: 60 fold
